In ChEMBL document CHEMBL1148835, “Weak base dispiro-1,2,4-trioxolanes: potent antimalarial ozonides” (Bioorg Med Chem Lett, 2007):
In brackets after ≈: the same amount, converted by molar mass.

How the values were obtained:
Plasmodium berghei = test: Antimalarial activity as reduced parasitaemia against Plasmodium berghei infected MORO mice (Mus musculus) at 10 mg/kg peroral dose; assay type: functional; parameters: scale not given: the % may be the effect or the level left; details: route oral
Summary of the method: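 Groups of three P. berghei-infected MORO mice were given a single oral 10 mg/kg dose on day 1 post-infection. Read-out was percent reduction in parasitemia on day 3 post-infection.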

Plasmodium falciparum [1] = test: Antimalarial activity against chloroquine-sensitive Plasmodium falciparum NF54; assay type: functional, organism-based
Summary of the method: (§1)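 In vitro growth assay using asexual P. falciparum cultures, K1 for line 1 and NF54 for line 2. Each value is the mean of 2–3 determinations. Individual measurements differed by less than 50%.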

Plasmodium falciparum [2] = test: Antimalarial activity against chloroquine-resistant Plasmodium falciparum K1; assay type: functional, organism-based; summary of the method: as §1
[3] = biological target: Voltage-gated inwardly rectifying potassium channel KCNH2 (Homo sapiens, UniProt Q12809); test: Inhibition of hERG by patch clamp assay; assay type: toxicity
Sequence of Voltage-gated inwardly rectifying potassium channel KCNH2 (Q12809 whole entry): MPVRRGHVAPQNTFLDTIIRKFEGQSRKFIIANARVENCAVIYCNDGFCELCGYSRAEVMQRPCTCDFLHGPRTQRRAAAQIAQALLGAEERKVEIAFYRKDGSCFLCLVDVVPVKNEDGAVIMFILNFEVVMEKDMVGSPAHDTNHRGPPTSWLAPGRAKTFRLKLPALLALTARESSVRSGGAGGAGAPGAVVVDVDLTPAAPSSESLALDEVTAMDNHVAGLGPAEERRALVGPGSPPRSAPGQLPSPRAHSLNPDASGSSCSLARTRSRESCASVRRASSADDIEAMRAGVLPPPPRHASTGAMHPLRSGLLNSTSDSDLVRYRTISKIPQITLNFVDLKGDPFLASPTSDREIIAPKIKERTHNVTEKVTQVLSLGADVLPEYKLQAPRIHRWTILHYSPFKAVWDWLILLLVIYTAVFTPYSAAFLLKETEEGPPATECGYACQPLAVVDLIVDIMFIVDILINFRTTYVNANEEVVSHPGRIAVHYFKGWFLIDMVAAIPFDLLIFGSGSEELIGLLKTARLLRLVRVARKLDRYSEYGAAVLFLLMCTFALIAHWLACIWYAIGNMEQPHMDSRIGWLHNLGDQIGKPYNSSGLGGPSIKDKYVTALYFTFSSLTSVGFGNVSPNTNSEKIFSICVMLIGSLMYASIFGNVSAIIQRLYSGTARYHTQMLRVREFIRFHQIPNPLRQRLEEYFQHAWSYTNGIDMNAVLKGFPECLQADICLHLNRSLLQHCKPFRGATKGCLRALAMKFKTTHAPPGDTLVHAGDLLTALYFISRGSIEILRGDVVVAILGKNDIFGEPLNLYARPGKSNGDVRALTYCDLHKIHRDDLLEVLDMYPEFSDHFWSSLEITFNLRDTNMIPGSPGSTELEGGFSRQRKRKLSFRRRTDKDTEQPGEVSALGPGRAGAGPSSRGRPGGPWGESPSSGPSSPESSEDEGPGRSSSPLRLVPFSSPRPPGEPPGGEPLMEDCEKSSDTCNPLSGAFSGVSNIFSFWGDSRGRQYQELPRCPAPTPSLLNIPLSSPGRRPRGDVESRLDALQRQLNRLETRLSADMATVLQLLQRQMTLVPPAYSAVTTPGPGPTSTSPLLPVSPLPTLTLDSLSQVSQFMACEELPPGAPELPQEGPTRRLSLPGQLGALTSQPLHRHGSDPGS

[4] = Bioavailability in Sprague-Dawley rat at 25 mg/kg, po; assay type: ADME, organism-based; details: in vivo
Rattus norvegicus = organism: Rattus norvegicus; test: Neurotoxicity in rat; assay type: toxicity, organism-based; details: in vivo
Summary of the method: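 Five-day toxicity study in male rats with daily oral administration, including observation for signs of neurotoxicity.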

[5] = Biodistribution in Sprague-Dawley rat at 25 mg/kg, iv and 50 mg/kg, po; assay type: ADME, organism-based; details: in vivo
Summary of the method: (§2)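 Rats were dosed 25 mg/kg IV via a jugular cannula in aqueous citrate buffer, pH 3. Separately, 50 mg/kg was given by oral gavage as a suspension in 0.5% w/v aqueous HPMC. Carotid-cannula serial blood samples were centrifuged immediately and the plasma stored at -80 °C. Plasma was assayed by LC/MS against a calibration curve prepared in plasma. Values are the average of 2–3 determinations.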

[6] = Plasma clearance in Sprague-Dawley rat at 25 mg/kg, iv and 50 mg/kg, po; assay type: ADME, organism-based; summary of the method: as §2
[7] = Half life in Sprague-Dawley rat at 25 mg/kg, iv and 50 mg/kg, po; assay type: ADME, organism-based; details: in vivo; summary of the method: as §2
[8] = Half life in Sprague-Dawley rat at 4 mg/kg, iv and 10 mg/kg, po; assay type: ADME, organism-based; details: in vivo
Summary of the method: (§3)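 Rats were dosed 4 mg/kg IV via a jugular cannula fitted the day before, in 40% v/v propylene glycol, 10% v/v ethanol and water. Separately, 10 mg/kg was given by oral gavage as a suspension in 0.5% w/v aqueous HPMC. Serial blood was drawn via a carotid cannula and the plasma stored at -80 °C. Plasma was quantified by LC/MS against a calibration curve prepared in plasma. Values are the average of 2–3 determinations.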

[9] = Biodistribution in Sprague-Dawley rat at 4 mg/kg, iv and 10 mg/kg, po; assay type: ADME, organism-based; details: in vivo; summary of the method: as §3
[10] = Plasma clearance in Sprague-Dawley rat at 4 mg/kg, iv and 10 mg/kg, po; assay type: ADME, organism-based; summary of the method: as §3
[11] = Half life in Sprague-Dawley rat at 10 mg/kg, iv and 50 mg/kg, po; assay type: ADME, organism-based; details: in vivo
Summary of the method: (§4)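 Rats were dosed 10 mg/kg IV via a jugular cannula in 10% v/v propylene glycol, 10% v/v ethanol and water. Separately, 50 mg/kg was given by oral gavage as a suspension in 0.5% w/v aqueous HPMC. Serial blood was drawn via a carotid cannula and the plasma stored at -80 °C. LC/MS quantification used a calibration curve prepared in plasma. Values are the average of 2–3 determinations.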

[12] = Plasma clearance in Sprague-Dawley rat at 10 mg/kg, iv and 50 mg/kg, po; assay type: ADME, organism-based; summary of the method: as §4
[13] = Bioavailability in Sprague-Dawley rat at 10 mg/kg, po; assay type: ADME, organism-based; details: in vivo; summary of the method: as §3
[14] = Biodistribution in Sprague-Dawley rat at 10 mg/kg, iv and 50 mg/kg, po; assay type: ADME, organism-based; details: in vivo; summary of the method: as §4

Structure (SMILES)	Activity (Plasmodium berghei) [%]	IC50 (Plasmodium falciparum [1]) [ng/mL]	IC50 (Plasmodium falciparum [2]) [ng/mL]	also measured
Cc1ccc(S(=O)(=O)O)cc1.N[C@H]1CC[C@]2(CC1)OO[C@]1(O2)C2CC3CC(C2)CC1C3	98	0.31	–	–
OCC[C@H]1CC[C@]2(CC1)OO[C@]1(O2)C2CC3CC(C2)CC1C3	89	0.75 (≈ 2.43 nM)	0.3 (≈ 0.973 nM)	–
c1cnn(C[C@H]2CC[C@]3(CC2)OO[C@]2(O3)C3CC4CC(C3)CC2C4)c1	78	1.2 (≈ 3.48 nM)	1 (≈ 2.9 nM)	–
c1c[nH]c(C[C@H]2CC[C@]3(CC2)OO[C@]2(O3)C3CC4CC(C3)CC2C4)n1	71	–	–	–
C1C2CC3CC1CC(C2)[C@]31OO[C@@]2(CC[C@H](Cc3nnn[nH]3)CC2)O1	40	55 (≈ 159 nM)	46 (≈ 133 nM)	–
NC(=O)c1cn(C[C@H]2CC[C@]3(CC2)OO[C@]2(O3)C3CC4CC(C3)CC2C4)cn1	99.76	–	–	–
c1cn(CC[C@H]2CC[C@]3(CC2)OO[C@]2(O3)C3CC4CC(C3)CC2C4)cn1	–	0.4 (≈ 1.12 nM)	0.44 (≈ 1.23 nM)	–
NC(=O)CNC[C@H]1CC[C@]2(CC1)OO[C@]1(O2)C2CC3CC(C2)CC1C3	–	0.59 (≈ 1.68 nM)	0.3 (≈ 0.856 nM)	IC50 [3]: 2700 nM; bioavailability [4]: 58%; Activity (Rattus norvegicus): Non-toxic; Vd [5]: 13 L/kg; clearance [6]: 102 mL/min/kg; half-life [7]: 1.57 h
O=CN1CCN(C[C@H]2CC[C@]3(CC2)OO[C@]2(O3)C3CC4CC(C3)CC2C4)CC1	99.01	–	–	–
NS(=O)(=O)c1ccc(N[C@H]2CC[C@]3(CC2)OO[C@]2(O3)C3CC4CC(C3)CC2C4)cc1	99.98	3 (≈ 6.9 nM)	2.7 (≈ 6.21 nM)	–
CC(C)(C)C1CCC2(CC1)OOC1(CCC(CN)CC1)O2.CS(=O)(=O)O (stereo not drawn)	0	> 100	> 100	–
CS(=O)(=O)O.NC[C@H]1CC[C@]2(CC1)OOC1(O2)C2CC3CC(C2)CC1C3 (stereo partly drawn)	–	–	0.39	IC50 [3]: 1800 nM; bioavailability [4]: 31%; Activity (Rattus norvegicus): Non-toxic; Vd [5]: 39 L/kg; clearance [6]: 177 mL/min/kg; half-life [7]: 2.5 h
C1C2CC3CC1CC(C2)C31OO[C@]2(CC[C@@H](CNC3CC3)CC2)O1.CS(=O)(=O)O (stereo partly drawn)	–	0.45	0.56	–
CS(=O)(=O)O.O=C(O)CNC[C@H]1CC[C@]2(CC1)OOC1(O2)C2CC3CC(C2)CC1C3 (stereo partly drawn)	–	17	11	–
CS(=O)(=O)O.NC(=O)CCNC[C@H]1CC[C@]2(CC1)OOC1(O2)C2CC3CC(C2)CC1C3 (stereo partly drawn)	99.92	0.91	0.41	–
CC(C)(N)CNC[C@H]1CC[C@]2(CC1)OOC1(O2)C2CC3CC(C2)CC1C3.CS(=O)(=O)O.CS(=O)(=O)O (stereo partly drawn)	–	0.83	0.49	–
CN(C)C[C@H]1CC[C@]2(CC1)OOC1(O2)C2CC3CC(C2)CC1C3.CS(=O)(=O)O (stereo partly drawn)	–	0.75	0.35	–
CS(=O)(=O)O.c1csc(NC[C@H]2CC[C@]3(CC2)OOC2(O3)C3CC4CC(C3)CC2C4)n1 (stereo partly drawn)	–	2.2	2.3	–
CS(=O)(=O)O.c1ncn(C[C@H]2CC[C@]3(CC2)OOC2(O3)C3CC4CC(C3)CC2C4)n1 (stereo partly drawn)	–	1.7	0.9	–
CS(=O)(=O)O.NOC[C@H]1CC[C@]2(CC1)OOC1(O2)C2CC3CC(C2)CC1C3 (stereo partly drawn)	47	20	28	–
NC(=O)CN(CC(N)=O)C[C@H]1CC[C@]2(CC1)OO[C@]1(O2)C2CC3CC(C2)CC1C3	86	2 (≈ 4.91 nM)	1.7 (≈ 4.17 nM)	–
NC(=O)c1ccc(N[C@H]2CC[C@]3(CC2)OO[C@]2(O3)C3CC4CC(C3)CC2C4)cc1	99.98	1 (≈ 2.51 nM)	1.1 (≈ 2.76 nM)	–
NC(=O)c1cncn1C[C@H]1CC[C@]2(CC1)OO[C@]1(O2)C2CC3CC(C2)CC1C3	99.77	–	–	–
OC[C@H]1CC[C@]2(CC1)OO[C@]1(O2)C2CC3CC(C2)CC1C3	–	–	–	half-life [8]: 0.45 h; Vd [9]: 5.3 L/kg; clearance [10]: 136 mL/min/kg
NS(=O)(=O)c1ccc(NC[C@H]2CC[C@]3(CC2)OO[C@]2(O3)C3CC4CC(C3)CC2C4)cc1	99.95	–	–	–
O=C1CN(C[C@H]2CC[C@]3(CC2)OO[C@]2(O3)C3CC4CC(C3)CC2C4)CCN1	–	1.8 (≈ 4.78 nM)	1.3 (≈ 3.45 nM)	–
CCOC(=O)NC[C@H]1CC[C@]2(CC1)OO[C@]1(O2)C2CC3CC(C2)CC1C3	–	0.56 (≈ 1.53 nM)	–	–
Cl.c1cn(C[C@H]2CC[C@]3(CC2)OO[C@]2(O3)C3CC4CC(C3)CC2C4)cn1	–	1.1	1.3	half-life [11]: 0.783 h; clearance [12]: 60.1 mL/min/kg; Activity (Rattus norvegicus): Non-toxic; bioavailability [13]: 36%; Vd [14]: 4.1 L/kg
Cl.NCC[C@H]1CC[C@]2(CC1)OO[C@]1(O2)C2CC3CC(C2)CC1C3	–	0.48	0.15	–
